In ChEMBL document CHEMBL1127574, “Design and synthesis of ellipticinium salts and 1,2-dihydroellipticines with high selectivities against human CNS cancers in vitro” (1994):

Columns and labels:
Format in all cases: functional
Details in all cases: Homo sapiens
COLO 205 = test: Tested in vitro for cytotoxicity in COLO 205 cell lines
Method in brief: (§1)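 Compounds dissolved in DMSO, then diluted 500-fold into aqueous medium. The resulting aqueous solutions or suspensions were added to the cultured human tumour cell lines, and the cells were exposed for 48 h. Growth was read colorimetrically in one of two ways: a metabolic assay in which viable cells reduce a tetrazolium salt to a formazan dye, or a protein stain for total cellular protein.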

CAKI-1 = test: Tested in vitro for cytotoxicity in CAKI-1 cell lines; method in brief: as §1
SF-268 = test: Tested in vitro for cytotoxicity in SF-268 cell lines; method in brief: as §1
A549 = test: Tested in vitro for cytotoxicity in A549/ATCC cell lines; method in brief: as §1
DMS-114 = test: Tested in vitro for cytotoxicity in DMS114 cell lines; method in brief: as §1
CCRF-CEM = test: Tested in vitro for cytotoxicity in CCRF-CEM cell lines; method in brief: as §1
IGROV-1 = test: Tested in vitro for cytotoxicity in IGROV1 cell lines; method in brief: as §1
Malme-3M = test: Tested in vitro for cytotoxicity in MALME-3M; method in brief: as §1

| SMILES | GI50 (COLO 205) [nM] | GI50 (CAKI-1) [nM] | GI50 (SF-268) [nM] | GI50 (A549) [nM] | GI50 (DMS-114) [nM] | GI50 (CCRF-CEM) [nM] | GI50 (IGROV-1) [nM] | GI50 (Malme-3M) [nM] |
| --- | --- | --- | --- | --- | --- | --- | --- | --- |
| Cc1ccc2[nH]c3c(C)c4c(c(C)c3c2c1)CN(C)C=C4 | 306 | 1210 | 395 | 380 | 438 | 2340 | 774 | 1720 |
| CC(=O)O[C@@H]1[C@@H](OC(C)=O)[C@@H](N2C=Cc3c(c(C)c4c([nH]c5ccccc54)c3C)C2)OC[C@@H]1OC(C)=O | 36700 | > 100000 | 31000 | 64000 | 15600 | 29000 | 24100 | 30200 |
